In ChEMBL document CHEMBL1124600, “Synthesis and biological properties of purine and pyrimidine 5'-deoxy-5'-(dihydroxyphosphinyl)-beta-D-ribofuranosyl analogues of AMP, GMP, IMP, and CMP” (J Med Chem, 1989) one finds Activity and % nucleotide present data, which are given here for five molecules.

Test [1] concerns unidentified adenovirus. Description: Antiviral activity at <=320 uM determined in a culture of Adenovirus type 2; IA = inactive. The class given is functional, organism-based.
The subject of a further test is CCRF-CEM. Description: Antitumor activity at <=100 uM determined in a 3-5 days culture of CCRF-CEM(human T cell leukemia); NA = no activity was shown. It is filed as functional, cell-based. The method in brief:
(§1)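 Wells seeded at (5–10) × 10³ cells with compound at 0.1–100 μM, triplicate wells, 37 °C. L1210 and WI-L2 ran 3 days, CCRF-CEM 4 days, Lovo/L 5 days. MTT was then added for 2 h and formazan dissolved in 2-propanol/0.04 M HCl before absorbance reading. ID50 is the concentration giving 50% of control growth.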

Test [2] deals with Human alphaherpesvirus 2. The experiment in a line: Antiviral activity at <=320 uM determined in a culture of Herpes simplex virus type 2; IA = inactive. The class given is functional, organism-based.
The test system of test [3] is Influenza A virus. The experiment in a line: Antiviral activity at <=320 uM determined in a culture of Influenza A; IA = inactive. It is filed as functional, organism-based. The note with it: unidentified influenza virus.
Another test deals with L1210. Description: Antitumor activity at <=100 uM determined in a 3-5 days culture of L1210 murine leukemia; NA = no activity was shown. The note with it: Mus musculus. It is filed as functional, cell-based. The method in brief: as §1
The next test deals with LoVo. The experiment in a line: Antitumor activity at <=100 uM determined in a 3-5 days culture of LOVO/L (human colon carcinoma); NA = no activity was shown. It is filed as functional, cell-based. An outline of the steps:
as §1

Test [4] has as its system Enterovirus. The experiment in a line: Antiviral activity at <=320 uM determined in a culture of Rhinovirus type 1-A; IA = inactive. It is filed as functional, organism-based.
For test [5], the system named is WIL2. Description: Antitumor activity at <=100 uM determined in a 3-5 days culture of WI-L2 (human B-ltmphoblast); NA = no activity was shown. The class given is functional, cell-based. The method in brief: as §1
Test [6] concerns Visna-maedi virus. Description: Antiviral activity at <=320 uM determined in a culture of Visna virus; IA = inactive. The class given is functional, organism-based.
In test [7] the test system is WIL2. The experiment in a line: Antitumor activity at <=100 uM determined in a 3-5 days culture of WI-L2 […]; NA = no activity was shown. The class given is functional, cell-based. The method in brief: as §1
The test system of test [8] is unidentified adenovirus. Description: Antiviral activity at 100 uM determined in a culture of Adenovirus type 2; IA = inactive. The class given is functional, organism-based.
Test [9] has as its system Human alphaherpesvirus 2. The experiment in a line: Antiviral activity at 1-3 uM determined in a culture of Herpes simplex virus type 2; IA = inactive. The class given is functional, organism-based.
Test [10] has as its system Influenza A virus. Description: Antiviral activity at 10-30 uM determined in a culture of Influenza A; IA = inactive. The class given is functional, organism-based. Conditions: unidentified influenza virus.
The next test concerns Human respirovirus 3. Description: Antiviral activity at 10-30 uM determined in a culture of Parainfluenza virus type 3; IA = inactive. It is filed as functional, organism-based.
Test [11] concerns Enterovirus. Description: Antiviral activity at 100 uM determined in a culture of Rhinovirus type 1-A; IA = inactive. The class given is functional, organism-based.
In test [12] the test system is Visna-maedi virus. Description: Antiviral activity at 1-3 uM determined in a culture of Visna virus; IA = inactive. It is filed as functional, organism-based.
The nature of test [13]: Percent of phosphorylated forms of compound at 4 hr after phosphorylation by nucleoside monophosphate kinase. The note with it: Bos taurus.

Each structure is given as a SMILES string. The source made the active and inactive calls. The rule behind the calls is not given here.

For the molecule `O=c1ccn(C2O[C@H](CP(=O)(O)O)[C@@H](O)[C@H]2O)c(=O)[nH]1` (stereo partly drawn), the outcome in the test on unidentified adenovirus [1], in the test with CCRF-CEM, in the test on Human alphaherpesvirus 2 [2], in the test with Influenza A virus [3], in the test on L1210 and in the test on LoVo was inactive. For the same molecule, the result in the test on Enterovirus [4], with WIL2 [5] and in the test with Visna-maedi virus [6] was inactive.

As for `O=P(O)(O)C[C@H]1OC(n2cnc3c(O)ncnc32)[C@H](O)[C@@H]1O` (stereo partly drawn), the result with unidentified adenovirus [1], with CCRF-CEM, in the test with Human alphaherpesvirus 2 [2], in the test with Influenza A virus [3], with L1210 and in the test on LoVo was inactive. For the same molecule, the outcome in the test on Enterovirus [4], in the test on WIL2 [7] and with Visna-maedi virus [6] was inactive.

Turning to `Nc1nc(O)c2ncn(C3O[C@H](CP(=O)(O)O)[C@@H](O)[C@H]3O)c2n1` (stereo partly drawn), the outcome with unidentified adenovirus [1], with CCRF-CEM, with Human alphaherpesvirus 2 [2], in the test with Influenza A virus [3], in the test on L1210 and with LoVo was inactive. Moreover, the outcome in the test on Enterovirus [4], in the test on WIL2 [5] and in the test with Visna-maedi virus [6] was inactive.

For `NC(=O)c1ncn([C@@H]2O[C@H](CO)[C@@H](O)[C@H]2O)n1`, the result in the test with unidentified adenovirus [8], in the test with Human alphaherpesvirus 2 [9], in the test with Influenza A virus [10], with Human respirovirus 3, in the test on Enterovirus [11] and in the test with Visna-maedi virus [12] was inactive.

As for `Nc1ccn(C2O[C@H](CP(=O)(O)O)[C@@H](O)[C@H]2O)c(=O)n1` (stereo partly drawn), the outcome in the test with unidentified adenovirus [1], in the test on CCRF-CEM, in the test with Human alphaherpesvirus 2 [2], with Influenza A virus [3], in the test with L1210 and in the test on LoVo was inactive. The outcome in the test with Enterovirus [4], in the test with WIL2 [5] and in the test on Visna-maedi virus [6] was inactive. In addition, in test [13], the % nucleotide present came to 87%.
